Laboratory results: paper PMC6520168 (ACS chemical neuroscience, 2019)
Entries after “also recorded” stand apart in the source; their conditions may differ. Read-outs that look alike come from different tables or passages of the source.

Key:
MOR [1] = molecular target: T1, MOR (Mus musculus, UniProt P42866); settings: 24 h pretreatment; values previously published; cited from earlier work
MOR [2] = molecular target: T1, MOR; type: cell-based; settings: 24 h pretreatment
mice = settings: cited from earlier work
MOR in mouse thalamus = MOR in mouse thalamus (Mus musculus, UniProt P42866); assay: [35S]-GTPγS functional assay in mouse thalamus membranes; type: biochemical
human NOP receptor = human NOP receptor (Homo sapiens, UniProt P41146); assay: [3H]nociceptin NOP receptor binding assay; settings: 3 μM test ligand
Method in brief: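 Membranes came from CHO cells stably expressing human NOP receptor (~5 pmol/mg protein), lysed hypotonically in Tris/EDTA/PMSF (pH 7.4). Binding used 20 μg protein with 0.2 nM [3H]nociceptin in 50 mM Tris-HCl, 0.1% BSA, pH 7.4, with or without 3 μM test compound. Percent inhibition = 100% − (binding with compound − nonspecific)/(total − nonspecific) × 100%.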

morphine-pelleted mice = assay: Withdrawal assay in chronic morphine-pelleted mice; type: in vivo, mouse
μ opioid receptor (MOR) = μ opioid receptor (MOR) (Mus musculus, UniProt P42866); assay: [35S]-GTPγS functional assay in mMOR-CHO cell membranes; type: biochemical
hMOR = hMOR (Homo sapiens, UniProt P35372); assay: Ca2+ flux assay in Gαqi5 transfected hMOR-CHO cells; type: cell-based; settings: agonism study
δ opioid receptor (DOR) = δ opioid receptor (DOR) (Mus musculus, UniProt P32300); assay: [35S]-GTPγS functional assay in mDOR-CHO cells; type: biochemical
κ opioid receptor (KOR) = κ opioid receptor (KOR) (Mus musculus, UniProt P33534); assay: [35S]-GTPγS functional assay in mKOR-CHO cells; type: biochemical
DOR = settings: read-out: DOR Ki; cited from earlier work
MOR [3] = molecular target: T1, MOR; type: cell-based
MOR in rat thalamus = settings: cited from earlier work
[4] = 1 mg/kg s.c., morphine-pelleted mice
[5] = 50 mg/kg s.c., morphine-pelleted mice

T1 sequence (P42866 whole entry): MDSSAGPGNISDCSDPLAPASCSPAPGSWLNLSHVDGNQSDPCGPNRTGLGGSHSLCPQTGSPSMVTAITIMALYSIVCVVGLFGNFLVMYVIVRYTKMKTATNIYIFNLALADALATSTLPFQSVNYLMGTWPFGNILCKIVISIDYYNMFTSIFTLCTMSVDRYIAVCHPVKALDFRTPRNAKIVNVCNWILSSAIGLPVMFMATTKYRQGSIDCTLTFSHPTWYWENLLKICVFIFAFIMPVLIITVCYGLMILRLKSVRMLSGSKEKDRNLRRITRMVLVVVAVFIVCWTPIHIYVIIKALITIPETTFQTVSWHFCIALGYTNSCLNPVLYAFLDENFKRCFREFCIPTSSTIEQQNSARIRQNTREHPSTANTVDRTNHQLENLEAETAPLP
Chain of μ opioid receptor (MOR) (P42866 whole entry): as above
Chain of human NOP receptor (P41146 whole entry): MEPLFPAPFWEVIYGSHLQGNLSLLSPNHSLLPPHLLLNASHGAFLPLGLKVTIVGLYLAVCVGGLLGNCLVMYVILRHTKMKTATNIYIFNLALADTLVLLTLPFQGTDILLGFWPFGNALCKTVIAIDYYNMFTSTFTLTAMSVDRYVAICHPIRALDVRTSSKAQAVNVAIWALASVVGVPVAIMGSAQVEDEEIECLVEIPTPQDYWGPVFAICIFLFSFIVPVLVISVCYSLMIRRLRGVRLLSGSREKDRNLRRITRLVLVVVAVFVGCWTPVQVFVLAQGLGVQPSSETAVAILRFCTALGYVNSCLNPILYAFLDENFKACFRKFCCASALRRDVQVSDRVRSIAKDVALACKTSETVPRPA
Chain of δ opioid receptor (DOR) (P32300 whole entry): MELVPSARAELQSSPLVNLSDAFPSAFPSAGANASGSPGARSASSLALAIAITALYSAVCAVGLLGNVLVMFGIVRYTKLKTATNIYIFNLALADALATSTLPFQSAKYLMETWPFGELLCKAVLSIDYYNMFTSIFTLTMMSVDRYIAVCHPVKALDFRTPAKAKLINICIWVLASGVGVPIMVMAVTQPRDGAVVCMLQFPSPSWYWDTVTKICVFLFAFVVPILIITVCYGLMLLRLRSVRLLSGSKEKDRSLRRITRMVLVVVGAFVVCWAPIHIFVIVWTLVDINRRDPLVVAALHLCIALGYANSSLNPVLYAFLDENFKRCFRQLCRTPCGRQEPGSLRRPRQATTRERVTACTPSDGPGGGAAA
Chain of κ opioid receptor (KOR) (P33534 whole entry): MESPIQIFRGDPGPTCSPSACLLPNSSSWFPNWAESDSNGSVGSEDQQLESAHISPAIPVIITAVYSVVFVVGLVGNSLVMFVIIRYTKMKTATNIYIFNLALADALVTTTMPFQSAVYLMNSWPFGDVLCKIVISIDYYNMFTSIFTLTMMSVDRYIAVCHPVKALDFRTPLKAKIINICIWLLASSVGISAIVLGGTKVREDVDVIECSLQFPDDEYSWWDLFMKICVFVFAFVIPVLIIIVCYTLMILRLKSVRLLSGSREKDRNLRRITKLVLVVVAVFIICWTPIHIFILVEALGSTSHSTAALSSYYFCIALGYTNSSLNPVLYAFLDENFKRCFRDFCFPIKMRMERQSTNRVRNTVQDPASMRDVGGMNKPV
Chain of MOR in mouse thalamus (P42866 whole entry): as the sequence (P42866 whole entry) above
Chain of hMOR (P35372 whole entry): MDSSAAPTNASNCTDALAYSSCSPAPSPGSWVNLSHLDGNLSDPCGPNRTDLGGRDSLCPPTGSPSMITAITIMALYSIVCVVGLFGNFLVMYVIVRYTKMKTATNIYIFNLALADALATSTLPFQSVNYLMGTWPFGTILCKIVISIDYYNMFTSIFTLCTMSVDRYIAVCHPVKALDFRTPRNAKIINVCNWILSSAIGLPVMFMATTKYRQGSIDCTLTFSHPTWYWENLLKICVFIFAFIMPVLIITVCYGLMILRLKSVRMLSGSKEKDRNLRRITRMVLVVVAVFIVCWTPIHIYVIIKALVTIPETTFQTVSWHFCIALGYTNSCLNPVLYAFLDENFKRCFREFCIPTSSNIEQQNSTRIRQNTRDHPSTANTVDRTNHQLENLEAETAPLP

C[C@@H](NC(=O)[C@@H](N)Cc1ccc(O)cc1)C(=O)NCC(=O)N(C)[C@@H](Cc1ccccc1)C(=O)NCCO [DAMGO, [D-Ala^2, N-MePhe^4, Gly-ol]-enkephalin, reference compound]
Bmax (pmol/mg) of [3H]naloxone saturation binding after pretreatment (MOR [1]): 1.49 ± 0.12 pmol/mg | Reduction in receptor density (Bmax) (MOR [2]; versus vehicle): ~50%

O=C(N[C@H]1CC[C@@]2(O)[C@H]3Cc4ccc(O)c5c4[C@@]2(CCN3CC2CC2)[C@H]1O5)c1cccc2cc[nH]c12 [NAN, 17-cyclopropylmethyl-3,14β-dihydroxy-4,5α-epoxy-6α-(indole-7-carboxamido)morphinan]
Antinociception in the tail-flick assay (mice): did not produce antinociception | Antagonism of the antinociceptive activity of morphine (mice; mice, warm water tail immersion assay): almost completely antagonized | MOR stimulation compared to other ligands (MOR in mouse thalamus): low MOR stimulation that was significantly less than DAMGO and similar to NAQ and nalbuphine | Inhibition of [3H]-nociceptin binding to the NOP receptor (human NOP receptor): did not inhibit binding; also recorded: did not show NOP binding | Escape jumps versus 1 mg/kg NTX (morphine-pelleted mice; [4]): significantly less | Wet-dog shakes versus 1 mg/kg NTX (morphine-pelleted mice; [4]): significantly less | Escape jumps versus 1 mg/kg NTX (morphine-pelleted mice; 10 mg/kg s.c., morphine-pelleted mice): not significantly different | Escape jumps versus 1 mg/kg NTX (morphine-pelleted mice; [5]): not significantly different | Paw tremors versus 1 mg/kg NTX (morphine-pelleted mice; [5]): significantly less | Wet-dog shakes versus 1 mg/kg NTX (morphine-pelleted mice; [5]): significantly less | Withdrawal signs in placebo-pelleted mice (morphine-pelleted mice; 50 mg/kg s.c., placebo-pelleted mice, 20 min observation): did not induce any significant withdrawal signs | Effect on the DAMGO Emax value (μ opioid receptor (MOR); 5 nM coincubation, mMOR-CHO cells and thalamus): did not have any effect on the DAMGO Emax value | MOR stimulation compared to other ligands (μ opioid receptor (MOR); mMOR-CHO cells): low MOR stimulation that was significantly less than DAMGO and similar to NAQ and nalbuphine | Emax (μ opioid receptor (MOR); read-out: Emax (% DAMGO)): 25.5 ± 1.58% | Agonism in Ca2+ flux assay (hMOR): no apparent agonism | EC50 (δ opioid receptor (DOR); DOR EC50 (nM), mDOR-CHO): 22.8 ± 3.95 nM | Emax (δ opioid receptor (DOR); read-out: DOR Emax (% max of SNC80), mDOR-CHO, relative to 5 μM SNC80): ~27% | EC50 (κ opioid receptor (KOR); KOR EC50 (nM), mKOR-CHO): 17.8 ± 3.24 nM | Emax (κ opioid receptor (KOR); read-out: KOR Emax (% max of U50,488H), mKOR-CHO, relative to 5 μM U50,488H): ~74% | Bmax (pmol/mg) of [3H]naloxone saturation binding after pretreatment (MOR [2]; 1 μM): 3.92 ± 0.20 pmol/mg | Ki (DOR): 13.7 ± 1.39 nM

O=C(N[C@H]1CC[C@@]2(O)[C@H]3Cc4ccc(O)c5c4[C@@]2(CCN3CC2CC2)[C@H]1O5)c1cc2ccccc2cn1 [NAQ, 17-cyclopropyl-methyl-3,14β-dihydroxy-4,5α-epoxy-6α-(isoquinoline-3-carboxamido)morphinan]
Change of DAMGO EC50 value after ligand pretreatment (desensitization) (MOR [3]): did not produce a significant change | Bmax (pmol/mg) of [3H]naloxone saturation binding after pretreatment (MOR [1]): 3.75 ± 0.34 pmol/mg | Apparent increase in [3H]naloxone KD value after treatment (MOR [2]; versus vehicle): 3.5–4 fold

O=C1CC[C@@]2(O)[C@H]3Cc4ccc(O)c5c4[C@@]2(CCN3CC2CC2)[C@H]1O5 [NTX, naltrexone]
Functional character in the rat thalamus (MOR in rat thalamus): pure antagonists

Oc1ccc2c3c1O[C@H]1[C@@H](O)CC[C@@]4(O)[C@@H](C2)N(CC2CCC2)CC[C@]314 [nalbuphine]
Functional character in the rat thalamus (MOR in rat thalamus): pure antagonists
